Data set [1] is described as follows: Cytotoxicity against mouse peritoneal macrophages assessed as cell viability by trypan blue exclusion assay. The settings on record: peritoneal macrophage cell. Format: cell-based. In outline:
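Thioglycollate-elicited mouse peritoneal macrophages were plated at 2×10^5 cells/well in supplemented RPMI-1640. They were exposed to compound, with or without 10 ng/ml LPS, for 18 h at 37°C, 5% CO2. Viability was then scored by trypan blue exclusion.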

The target of data set [2] is T1, Toll-like receptor 4 (Mus musculus) (UniProt Q9QUK6).
T1 sequence (whole entry): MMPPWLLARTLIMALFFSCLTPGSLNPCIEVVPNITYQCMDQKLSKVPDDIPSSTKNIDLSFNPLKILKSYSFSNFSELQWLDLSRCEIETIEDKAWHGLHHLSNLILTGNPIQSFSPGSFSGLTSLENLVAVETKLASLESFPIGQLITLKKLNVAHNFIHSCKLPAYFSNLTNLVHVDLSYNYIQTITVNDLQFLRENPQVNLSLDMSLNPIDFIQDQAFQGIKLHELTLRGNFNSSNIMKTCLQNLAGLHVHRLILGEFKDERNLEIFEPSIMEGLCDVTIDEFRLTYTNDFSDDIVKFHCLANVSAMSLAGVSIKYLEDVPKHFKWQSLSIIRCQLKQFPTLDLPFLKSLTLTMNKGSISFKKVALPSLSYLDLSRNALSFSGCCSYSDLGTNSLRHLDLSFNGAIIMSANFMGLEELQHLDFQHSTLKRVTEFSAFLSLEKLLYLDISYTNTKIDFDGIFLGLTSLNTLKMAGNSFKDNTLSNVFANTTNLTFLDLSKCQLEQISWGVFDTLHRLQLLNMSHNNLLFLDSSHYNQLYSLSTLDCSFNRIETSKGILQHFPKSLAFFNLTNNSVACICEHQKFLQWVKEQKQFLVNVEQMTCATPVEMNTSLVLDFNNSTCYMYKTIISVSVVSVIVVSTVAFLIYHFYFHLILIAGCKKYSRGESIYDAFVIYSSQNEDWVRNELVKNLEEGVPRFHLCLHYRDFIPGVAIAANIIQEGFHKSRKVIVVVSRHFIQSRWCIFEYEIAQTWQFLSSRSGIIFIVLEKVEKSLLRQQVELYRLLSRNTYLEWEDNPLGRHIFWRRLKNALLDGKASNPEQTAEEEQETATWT
In words: Enhancement of LPS-induced TLR4 activation in mouse peritoneal macrophages assessed as IL-6 production at 0.6 to 19.2 uM after 18 hrs by ELISA. In outline: (§1)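 Thioglycollate-elicited mouse peritoneal macrophages were plated at 2×10^5 cells/well in RPMI-1640 with 10% fetal calf serum and penicillin-streptomycin. They were incubated 18 h at 37°C, 5% CO2 with compound, with or without 10 ng/ml LPS. IL-6 in the supernatant was measured by ELISA. Data are representative of at least two replicate experiments, and significance was tested by ANOVA.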

The target in data set [3] is T1, Toll-like receptor 4 (Mus musculus). In words: Agonist activity at TLR4 in thioglycollate-elicited mouse peritoneal macrophages assessed as induction of IL-6 production in after 18 hrs by ELISA. Format: functional. In outline: as §1
For orientation: ELISA stands for enzyme-linked immunosorbent assay.

Data set [4] has as its target T2, Toll-like receptor 4 (Mus musculus, UniProt Q9QUK6).
T2 sequence (Q9QUK6 whole entry): T1 sequence (whole entry)
In words: (§2) Inhibition of LPS-induced TLR4 activation in thioglycollate-elicited mouse peritoneal macrophages assessed as inhibition of IL-6 production after 18 hrs by ELISA. Put shortly: as §1

The test system of data set [5] is Sf9. The data set is described as follows: Competitive binding affinity at MD1 transfected in Sf9 insect cells after 1 hr by native PAGE in presence of LPS. Format: cell-based. In outline: (§3)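 MD-1 was expressed by baculovirus and purified by Ni-NTA affinity, anion exchange and gel filtration. It was combined with compound and then LPS in 20 mM Hepes pH 7.4/150 mM NaCl. After 1 h at room temperature, the mixture was analysed by native PAGE on a 4–20% gradient gel at pH 8.8.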

In data set [6] the test system is Macrophage. In words: Induction of IL-6 production in TLR4-deficient mouse macrophages. It is filed as functional, cell-based.
Data set [7] concerns Sf9. The data set is described as follows: Binding affinity at MD1 transfected in Sf9 insect cells after 1 hr by native PAGE. It is filed as cell-based. Put shortly: as §3
For data set [8], the target named is Toll-like receptor 4 (Homo sapiens) (UniProt O00206). In words: Partial agonist activity at TLR4 transfected in Sf9 insect cells assessed as inhibition of LPS-mediated sTLR4/MD2 homodimerization after 1 hr by native PAGE. It is filed as functional, cell-based. Put shortly:
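The sTLR4 ectodomain/MD-2 complex was co-expressed in Hi5 insect cells from baculovirus made in SF9 cells. It was purified by Ni-NTA and Strep-Tactin affinity, tag removal with thrombin, and size exclusion. After 1 h at room temperature, the mixture was resolved by native PAGE on a 4–20% gel at pH 8.8.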

In data set [9] the target is T1, Toll-like receptor 4 (Mus musculus). The description is as §2. In outline:
as §1

SMILES strings stand for the structures. pIC50: −log10 of the molar value. The source made the active and inactive calls. The calls are words filed in the database; no cut-off is given here.

By pIC50 is commonly meant the negative decadic logarithm of the IC50, by convention in mol/L.

Sequence of Toll-like receptor 4 (Homo sapiens) (O00206 whole entry, the tested form may be a part): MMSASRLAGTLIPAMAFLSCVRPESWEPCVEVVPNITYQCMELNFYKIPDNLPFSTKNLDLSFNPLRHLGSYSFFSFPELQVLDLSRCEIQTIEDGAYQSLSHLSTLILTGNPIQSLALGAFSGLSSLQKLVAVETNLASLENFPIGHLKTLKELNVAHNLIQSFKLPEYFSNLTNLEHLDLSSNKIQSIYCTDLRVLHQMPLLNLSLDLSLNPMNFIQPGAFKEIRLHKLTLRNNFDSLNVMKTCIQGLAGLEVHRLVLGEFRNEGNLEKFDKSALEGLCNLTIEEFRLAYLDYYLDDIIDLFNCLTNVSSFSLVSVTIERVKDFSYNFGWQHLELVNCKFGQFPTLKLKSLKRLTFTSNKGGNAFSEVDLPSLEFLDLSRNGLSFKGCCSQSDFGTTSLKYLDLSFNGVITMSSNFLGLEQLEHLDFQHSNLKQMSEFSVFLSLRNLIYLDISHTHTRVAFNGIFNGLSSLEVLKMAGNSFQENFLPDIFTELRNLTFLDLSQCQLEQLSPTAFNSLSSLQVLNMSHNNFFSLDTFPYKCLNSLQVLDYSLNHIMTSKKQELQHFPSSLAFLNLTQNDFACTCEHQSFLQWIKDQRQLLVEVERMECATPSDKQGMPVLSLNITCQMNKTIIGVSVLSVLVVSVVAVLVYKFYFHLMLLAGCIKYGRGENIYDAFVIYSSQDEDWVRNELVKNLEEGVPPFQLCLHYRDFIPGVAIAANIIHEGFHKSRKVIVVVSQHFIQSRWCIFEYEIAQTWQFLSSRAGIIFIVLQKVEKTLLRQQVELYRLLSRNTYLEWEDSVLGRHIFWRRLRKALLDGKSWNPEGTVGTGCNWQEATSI

Regarding `CCCCCCCCCCCCCCCCO[C@H](COC(=O)CCCCCCCCCCCCCCC)COP(=O)(O)O[C@@H]1[C@H](O[C@H]2O[C@H](COC(=O)CCCCCCCCCCCCCCC)[C@@H](O)[C@H](O)[C@@H]2O)[C@H](O)[C@@H](O)[C@H](O)[C@H]1O[C@H]1O[C@H](CO)[C@@H](O)[C@H](O)[C@@H]1O`, the Activity result is “Non-toxic” in data set [1] and 275 pg/mL in data set [3]. Besides, in [2], the outcome was Active.
Turning to `CCCCCCCCCCCCCCCCO[C@H](COC(=O)CCCCCCCCCCCCCCC)COP(=O)(O)OC(CO[C@H]1O[C@H](CO)[C@@H](O)[C@H](O)[C@@H]1O)CO[C@H]1O[C@H](CO)[C@@H](O)[C@H](O)[C@@H]1O`, the negative logarithm of the IC50 (pIC50) in [4] was 4.37. For the same compound, the values for the Activity result in data set [1] and in data set [3] were “Non-toxic” and 923 pg/mL, respectively.
For `CCCCCCCCCCCCCCCC(=O)OC[C@H](COP(=O)(O)O[C@@H]1[C@H](O[C@H]2O[C@H](CO)[C@@H](O)[C@H](O)[C@@H]2O)[C@H](O)[C@@H](O)[C@H](O)[C@H]1O[C@H]1O[C@H](CO)[C@@H](O)[C@H](O)[C@@H]1O)OC(=O)CCCCCCCCCCCCCCC`, the pIC50 in data set [4] is 4.40. Further, the Activity result is “Dose-dependent effect” in data set [5], “Non-toxic” in data set [1] and 817 pg/mL in [3]. Further, in data set [6], the outcome was inactive. Also, the result in data set [7] and in [8] was Active.
Consider `CCCCCCCCCCCCCCCC(=O)N[C@H](COC(=O)CCCCCCCCCCCCCCC)COP(=O)(O)O[C@@H]1[C@H](O[C@H]2O[C@H](CO)[C@@H](O)[C@H](O)[C@@H]2O)[C@H](O)[C@@H](O)[C@H](O)[C@H]1O[C@H]1O[C@H](CO)[C@@H](O)[C@H](O)[C@@H]1O`, for which the negative-log IC50 (pIC50) in data set [4] was 4.64. In addition, the Activity result in [1] was “Non-toxic”; in data set [3], 664 pg/mL.
For the compound `CCCCCCCCCCCCCCCCOC[C@H](COP(=O)(O)O[C@@H]1[C@H](O[C@H]2O[C@H](CO)[C@@H](O)[C@H](O)[C@@H]2O)[C@H](O)[C@@H](O)[C@H](O)[C@H]1O[C@H]1O[C@H](CO)[C@@H](O)[C@H](O)[C@@H]1O)OC(=O)CCCCCCCCCCCCCCC`, in data set [4], the pIC50 is 4.54. The figures for the Activity result in [1] and in data set [3] were “Non-toxic” and 1130 pg/mL, respectively.
The like results for `CCCCCCCCCCCCCCCCOC[C@H](COP(=O)(O)O[C@@H]1[C@H](O[C@H]2O[C@H](CO)[C@@H](O)[C@H](O)[C@@H]2O)[C@H](O)[C@@H](O)[C@H](O)[C@H]1O[C@H]1O[C@H](CO)[C@@H](O)[C@H](O)[C@@H]1O)OCCCCCCCCCCCCCCCC` were, in that order, 4.63, “Non-toxic” and 494 pg/mL.
The like results for `CCCCCCCCCCCCCCCC(=O)OC[C@H](COP(=O)(O)OC(CO[C@H]1O[C@H](CO)[C@@H](O)[C@H](O)[C@@H]1O)CO[C@H]1O[C@H](CO)[C@@H](O)[C@H](O)[C@@H]1O)OC(=O)CCCCCCCCCCCCCCC` were, in that order, 4.89, “Non-toxic” and 143 pg/mL.
`CCCCCCCCCCCCCCCCO[C@H](COC(=O)CCCCCCCCCCCCCCC)COP(=O)(O)O[C@@H]1[C@H](O[C@H]2O[C@H](CO)[C@@H](O)[C@H](O)[C@@H]2O)[C@H](O)[C@@H](O)[C@H](O)[C@H]1O[C@H]1O[C@H](CO)[C@@H](O)[C@H](O)[C@@H]1O`: the inhibition entry in data set [9] is “Dose-dependent effect”. Besides, the pIC50 in [4] is 4.52. Further, the Activity result in data set [1] was “Non-toxic”; in [3] it was 1460 pg/mL.
